Tests used:
[1] = biological target: T1, 5-hydroxytryptamine receptor 1D (Homo sapiens, UniProt P28221); experiment: Displacement of [3H]-5-HT from human 5-hydroxytryptamine 1D receptor alpha expressed in HEK 293 cells; type: cell-based, HEK293
Outline: (§1)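 HEK 293 microsomal membranes expressing human 5-HT1Dα or 5-HT1Dβ, in 50 mM Tris-HCl buffer with 4 mM CaCl2, 0.1% ascorbic acid, pargyline and leupeptine. [3H]-5-HT (final 0.01-150 nM) incubated with membranes and displacer for 30 min at 25 °C. Glass-fibre filtration, then scintillation counting. Nonspecific binding taken with 10^-5 M 5-HT. Nonlinear least-squares fitting (EBDA/LIGAND); mean ± SEM, n=3.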
Target sequence in this assay (P28221 whole entry): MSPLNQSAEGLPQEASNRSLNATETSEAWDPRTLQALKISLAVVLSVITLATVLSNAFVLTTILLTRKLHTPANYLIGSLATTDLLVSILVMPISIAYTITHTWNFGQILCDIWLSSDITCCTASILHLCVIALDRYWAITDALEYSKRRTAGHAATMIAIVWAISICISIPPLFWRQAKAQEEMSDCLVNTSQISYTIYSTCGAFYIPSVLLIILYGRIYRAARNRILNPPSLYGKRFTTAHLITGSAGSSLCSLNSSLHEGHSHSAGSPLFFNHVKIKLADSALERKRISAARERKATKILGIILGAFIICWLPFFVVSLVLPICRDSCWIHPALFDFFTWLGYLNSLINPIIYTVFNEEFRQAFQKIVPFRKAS

[2] = biological target: T1, 5-hydroxytryptamine receptor 1D; experiment: (§2) Compound was tested for binding affinity against cloned human 5-hydroxytryptamine 1D receptor alpha expressed in CHO-K1 cells.; type: cell-based
Outline: (§3)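 CHO cell membranes expressing cloned human 5-HT1A, 5-HT1Dα or 5-HT1Dβ receptors, or rat D2 receptors (20-60 µg protein). Radioligands: [3H]-8-OH-DPAT (5-HT1A), [3H]-5-HT (5-HT1D), [3H]U-86170 (D2). Buffers at pH 7.4: 50 mM Tris/5 mM MgCl2 (5-HT1A); the same with 0.1% ascorbic acid (5-HT1D); 20 mM HEPES/10 mM MgSO4 (D2). Nonspecific binding defined with lisuride, serotonin and haloperidol respectively. 11 concentrations in duplicate, 1 h at room temperature (5-HT1D protected from light), filtration.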

[3] = Distribution coefficient (LogD) of compound reported; type: physicochemical; conditions: octanol/water
Outline: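 log D calculated with Pallas version 1.2.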

[4] = biological target: T2, 5-hydroxytryptamine receptor 1A (Homo sapiens, UniProt P08908); experiment: Compound was tested for binding affinity against cloned human 5-hydroxytryptamine 1A receptor expressed in CHO-K1 cells.; type: cell-based
T2 sequence (P08908 whole entry): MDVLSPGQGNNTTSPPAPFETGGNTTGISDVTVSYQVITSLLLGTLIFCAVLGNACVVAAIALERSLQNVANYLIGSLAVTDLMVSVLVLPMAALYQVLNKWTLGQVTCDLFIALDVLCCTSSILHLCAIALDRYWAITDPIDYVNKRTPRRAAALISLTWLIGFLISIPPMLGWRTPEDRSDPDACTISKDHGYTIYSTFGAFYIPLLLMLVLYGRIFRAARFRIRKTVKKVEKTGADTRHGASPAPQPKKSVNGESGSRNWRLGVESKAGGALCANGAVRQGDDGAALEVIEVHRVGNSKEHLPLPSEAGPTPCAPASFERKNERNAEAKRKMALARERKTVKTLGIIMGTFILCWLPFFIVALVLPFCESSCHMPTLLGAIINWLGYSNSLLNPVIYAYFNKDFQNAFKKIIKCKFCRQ
Outline: as §3, with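 “protein).” for “protein). Radioligands: [3H]-8-OH-DPAT (5-HT1A), [3H]-5-HT (5-HT1D), [3H]U-86170 (D2).”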

[5] = biological target: T3, 5-hydroxytryptamine receptor 1B (Homo sapiens, UniProt P28222); experiment: Compound was tested for binding affinity against cloned human 5-hydroxytryptamine 1D receptor beta expressed in CHO-K1 cells.; type: cell-based
T3 sequence (P28222 whole entry): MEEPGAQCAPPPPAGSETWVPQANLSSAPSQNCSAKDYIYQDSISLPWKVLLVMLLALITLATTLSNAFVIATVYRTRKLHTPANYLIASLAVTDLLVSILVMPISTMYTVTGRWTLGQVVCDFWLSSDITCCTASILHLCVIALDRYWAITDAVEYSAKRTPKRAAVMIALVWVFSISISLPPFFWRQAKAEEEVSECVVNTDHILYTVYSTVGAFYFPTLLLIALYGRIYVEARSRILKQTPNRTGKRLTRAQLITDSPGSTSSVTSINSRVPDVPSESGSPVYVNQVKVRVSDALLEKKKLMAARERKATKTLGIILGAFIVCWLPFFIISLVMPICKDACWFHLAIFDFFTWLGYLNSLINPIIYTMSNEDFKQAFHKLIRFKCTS

[6] = biological target: T1, 5-hydroxytryptamine receptor 1D; experiment: as §2; type: cell-based; remark: listed apart in the source
Outline: as §3, with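 “protein).” for “protein). Radioligands: [3H]-8-OH-DPAT (5-HT1A), [3H]-5-HT (5-HT1D), [3H]U-86170 (D2).”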
Target sequence in this assay (P28221 whole entry): as the sequence (P28221 whole entry) above

[7] = biological target: T3, 5-hydroxytryptamine receptor 1B; experiment: Compound was tested for binding affinity against human 5-hydroxytryptamine 1D receptor beta clones expressed in human embryonic kidney (HEK 293) cells line.; type: cell-based, HEK293; outline: as §1
[8] = biological target: T1, 5-hydroxytryptamine receptor 1D; experiment: Compound was tested for binding affinity against human 5-hydroxytryptamine 1D receptor alpha clones expressed in human embryonic kidney (HEK 293) cells line.; type: cell-based, HEK293; outline: as §1
Target sequence in this assay (P28221 whole entry): as above

D(2) dopamine receptor = D(2) dopamine receptor (Rattus norvegicus, UniProt P61169); experiment: Binding affinity for rat dopamine D2 receptor expressed in CHO-K1 cells; type: cell-based; outline: as §3
Chain of D(2) dopamine receptor (P61169 whole entry): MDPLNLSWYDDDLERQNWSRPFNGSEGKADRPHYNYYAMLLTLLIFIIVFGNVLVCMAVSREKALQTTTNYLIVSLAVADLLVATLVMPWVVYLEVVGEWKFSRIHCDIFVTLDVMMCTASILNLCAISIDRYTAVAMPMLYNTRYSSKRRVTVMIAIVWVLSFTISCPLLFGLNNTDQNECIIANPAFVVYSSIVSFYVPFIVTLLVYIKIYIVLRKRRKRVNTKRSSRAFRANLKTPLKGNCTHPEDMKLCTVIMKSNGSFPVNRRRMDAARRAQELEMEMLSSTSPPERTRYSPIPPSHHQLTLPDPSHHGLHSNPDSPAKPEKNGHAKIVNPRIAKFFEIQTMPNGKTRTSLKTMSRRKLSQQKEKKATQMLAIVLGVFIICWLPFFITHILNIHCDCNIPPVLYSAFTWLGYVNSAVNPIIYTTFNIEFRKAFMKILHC

Cavia porcellus [9] = experiment: Effect of 50(umol/kg, sc) compound on guinea pig rectal temperature (Hypothermia); type: functional
Outline: (§4)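 Male guinea pigs housed individually at least 1 h before testing, groups of five. Compound given sc in 0.25% methylcellulose (equimolar citric acid for free bases), 5 mL/kg. Rectal probe inserted 3-4 cm; temperature read before dosing and at 60 min. Reported as change from the 0 min value, mean ± SEM (n=4-5).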

Cavia porcellus [10] = experiment: The level of 5-HIAA (hypothalamus) measured by means of HPCL with electrochemical detection methods at 50(umol/kg, sc); type: functional
Outline: (§5)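 Male Dunkin-Hartley guinea pigs dosed sc in 0.25% methylcellulose (citric acid added for free bases), 5 mL/kg. Decapitated 60 min after dosing; prefrontal cortex and hypothalamus dissected on ice and stored at -80 °C. 5-HT and 5-HIAA measured by HPLC-electrochemical detection. Expressed as % of vehicle controls, mean ± SEM (n=4-5); ANOVA with Fisher's PLSD.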

Cavia porcellus [11] = experiment: Effect of 12.5 (umol/kg, sc) compound on guinea pig rectal temperature (Hypothermia); type: functional; outline: as §4
Cavia porcellus [12] = experiment: The level of 5-HIAA (hypothalamus) measured by means of HPCL with electrochemical detection methods at 12.5 (umol/kg, sc); type: functional; outline: as §5
Cavia porcellus [13] = experiment: The level of 5-HIAA (prefrontal cortex) measured by means of HPCL with electrochemical detection methods at 50(umol/kg, sc); type: functional; outline: as §5
Cavia porcellus [14] = experiment: The level of 5-HIAA(prefrontal cortex) measured by means of HPCL with electrochemical detection methods at 12.5 (umol/kg, sc); type: functional; outline: as §5
Cavia porcellus [15] = experiment: The level of 5-HT (hypothalamus) measured by means of HPCL with electrochemical detection methods at 50(umol/kg, sc); type: functional; outline: as §5
Cavia porcellus [16] = experiment: The level of 5-HT (hypothalamus) measured by means of HPCL with electrochemical detection methods at 12.5 (umol/kg, sc); type: functional; outline: as §5
Cavia porcellus [17] = experiment: The level of 5-HT (prefrontal cortex) measured by means of HPCL with electrochemical detection methods at 12.5 (umol/kg, sc); type: functional; outline: as §5
Cavia porcellus [18] = experiment: The level of 5-HT (prefrontal cortex) measured by means of HPCL with electrochemical detection methods at 50(umol/kg, sc); type: functional; outline: as §5
Rattus norvegicus [19] = experiment: 5-HTP accumulation in Rat brain accumbens when Reserpine given 24 hr before decapitation & 45 & 30 min before 10 umol/kg test drug; type: functional
Outline: (§6)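 Rats reserpinized (5 mg/kg ip) 24 h before test compound (10 µmol/kg sc in saline, 1.0 mL/kg). NSD 1015 (100 mg/kg) given 15 min after test compound; decapitation 30 min later. Regions stored at -70 °C, homogenized in TCA, supernatant analysed by HPLC-electrochemical detection. Output is 5-HTP in µg/g wet tissue, mean ± SEM (striatum n=8, others n=4); one-way ANOVA with post hoc t-test.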

Rattus norvegicus [20] = experiment: 5-HTP accumulation in Rat brain frontal cortex when Reserpine given 24 hr before decapitation & 45 & 30 min before 10 umol/kg test drug; type: functional; outline: as §6
Rattus norvegicus [21] = experiment: 5-HTP accumulation in Rat brain hippocampus when Reserpine given 24 hr before decapitation & 45 & 30 min before 10 umol/kg test drug; type: functional; outline: as §6
Rattus norvegicus [22] = experiment: 5-HTP accumulation in Rat brain striatum when Reserpine given 24 hr before decapitation & 45 & 30 min before 10 umol/kg test drug; type: functional; outline: as §6
[23] = biological target: T1, 5-hydroxytryptamine receptor 1D; experiment: Ratio of receptor binding affinities of 5-hydroxytryptamine 1D receptor alpha vs 5-hydroxytryptamine 1D receptor beta
Target sequence in this assay (P28221 whole entry): as the sequence (P28221 whole entry) above

Cavia porcellus [24] = experiment: Effect of 6.250 (umol/kg, sc) compound on guinea pig rectal temperature (Hypothermia); type: functional; outline: as §4
Cavia porcellus [25] = experiment: The level of 5-HIAA (hypothalamus) measured by means of HPCL with electrochemical detection methods at 6.250 (umol/kg, sc); type: functional; outline: as §5
Cavia porcellus [26] = experiment: The level of 5-HIAA (prefrontal cortex) measured by means of HPCL with electrochemical detection methods at 6.250 (umol/kg, sc); type: functional; outline: as §5
Cavia porcellus [27] = experiment: The level of 5-HT (prefrontal cortex) measured by means of HPCL with electrochemical detection methods at 6.250 (umol/kg, sc); type: functional; outline: as §5
Cavia porcellus [28] = experiment: Effect of 25 (umol/kg, sc) compound on guinea pig rectal temperature (Hypothermia); type: functional; outline: as §4
Cavia porcellus [29] = experiment: The level of 5-HIAA (hypothalamus) measured by means of HPCL with electrochemical detection methods at 25 (umol/kg, sc); type: functional; outline: as §5
Cavia porcellus [30] = experiment: The level of 5-HIAA (prefrontal cortex) measured by means of HPCL with electrochemical detection methods at 25 (umol/kg, sc); type: functional; outline: as §5
Cavia porcellus [31] = experiment: The level of 5-HT (hypothalamus) measured by means of HPCL with electrochemical detection methods at 25 (umol/kg, sc); type: functional; outline: as §5
Cavia porcellus [32] = experiment: The level of 5-HT (prefrontal cortex) measured by means of HPCL with electrochemical detection methods at 25 (umol/kg, sc); type: functional; outline: as §5
[33] = biological target: T3, 5-hydroxytryptamine receptor 1B; experiment: Compound was tested for binding affinity against cloned human 5-HT1D beta receptor expressed in CHO-K1 cells.; type: cell-based; outline: as §3
Cavia porcellus [34] = experiment: Effect of 50(umol/kg, sc) compound on guinea pig rectal temperature; Hypothermia 0-60 delta degree C; type: functional; outline: as §4
Cavia porcellus [35] = experiment: Effect of 12.5 (umol/kg, sc) compound on guinea pig rectal temperature; Hypothermia 0-60 delta degree C; type: functional; outline: as §4

CCN(CC)CCc1c[nH]c2ccc(OCc3ccccc3)cc12
IC50 [1]: 110 nM | IC50 [2]: 110 nM | logD [3]: 2.18

CN(C)CCc1c[nH]c2ccc(OCc3ccccc3)cc12
IC50 [1]: 25 nM | IC50 [2]: 76 nM | logD [3]: 2.28

CCCN(CCC)CCc1c[nH]c2ccc(OCc3ccccc3)cc12
IC50 [1]: 470 nM | IC50 [2]: 470 nM | logD [3]: 3.08

CN(C)CCc1c[nH]c2ccc(OS(=O)(=O)C(F)(F)F)cc12
Ki [4]: 40 nM | Ki [5]: 32 nM | Ki [6]: 3.2 nM | IC50 [7]: 98 nM | IC50 [8]: 8.4 nM | logD [3]: 1.41 | Ki (D(2) dopamine receptor): 538 nM | Others (Cavia porcellus [9]): -1.72 | Others (Cavia porcellus [10]): 54% | Others (Cavia porcellus [11]): -1.7 | Others (Cavia porcellus [12]): 66% | Others (Cavia porcellus [13]): 46% | Others (Cavia porcellus [14]): 59% | Others (Cavia porcellus [15]): 123% | Others (Cavia porcellus [16]): 97% | Others (Cavia porcellus [17]): 104% | Others (Cavia porcellus [18]): 129% | 5-HTP accumulation (Rattus norvegicus [19]): 0.4 µg/g | Accumulation (Rattus norvegicus [19]): 81.6% | 5-HTP accumulation (Rattus norvegicus [20]): 0.37 µg/g | Accumulation (Rattus norvegicus [20]): 78.8% | 5-HTP accumulation (Rattus norvegicus [21]): 0.28 µg/g | Accumulation (Rattus norvegicus [21]): 100% | 5-HTP accumulation (Rattus norvegicus [22]): 0.28 µg/g | Accumulation (Rattus norvegicus [22]): 75.7% | Ratio [23]: 10

CCN(CC)CCc1c[nH]c2ccc(O)cc12
IC50 [1]: 77 nM | IC50 [2]: 77 nM | logD [3]: 0.28

CCCN(CCC)C1CCc2cccc(O)c2C1 (stereo not drawn) [8-OH-DPAT]
Others (Cavia porcellus [24]): 0.22 | Others (Cavia porcellus [25]): 37% | Others (Cavia porcellus [26]): 34% | Others (Cavia porcellus [27]): 126%

NCCc1c[nH]c2ccc(OS(=O)(=O)C(F)(F)F)cc12
Ki [4]: 18 nM | Ki [5]: 14 nM | Ki [6]: 2.8 nM | logD [3]: -0.24 | Ki (D(2) dopamine receptor): 658 nM | Ratio [23]: 5

CNS(=O)(=O)Cc1ccc2[nH]cc(CCN(C)C)c2c1
Ki (D(2) dopamine receptor): > 218 nM | Others (Cavia porcellus [28]): -0.14 | Others (Cavia porcellus [29]): 133% | Others (Cavia porcellus [30]): 129% | Others (Cavia porcellus [31]): 122% | Others (Cavia porcellus [32]): 119%

CCCN(CCC)CCc1c[nH]c2ccc(O)cc12
IC50 [1]: 820 nM | IC50 [2]: 820 nM | logD [3]: 1.24

CCN(CC)CCc1c[nH]c2ccc(OS(=O)(=O)C(F)(F)F)cc12
Ki [4]: 27 nM | Ki [6]: 12 nM | IC50 [7]: 530 nM | Ki [2]: 171 nM | IC50 [8]: 21 nM | logD [3]: 1.31 | Ki (D(2) dopamine receptor): 637 nM | Ratio [23]: 14.3

CCCN(CCC)CCc1c[nH]c2ccc(OS(=O)(=O)C(F)(F)F)cc12
Ki [4]: 23 nM | Ki [33]: 246 nM | Ki [6]: 190 nM | IC50 [7]: 660 nM | IC50 [8]: 170 nM | logD [3]: 2.21 | Ki (D(2) dopamine receptor): 502 nM | Ratio [23]: 1.3

COc1ccc(CNC(=O)/C=C/c2ccc3[nH]cc(CCN(C)C)c3c2)cc1
Ki [4]: 1.3 nM | Ki [5]: 0.2 nM | Ki [6]: 0.3 nM | logD [3]: 1.71 | Others (Cavia porcellus [34]): -2.62 | Others (Cavia porcellus [10]): 49% | Others (Cavia porcellus [35]): -1.62 | Others (Cavia porcellus [13]): 37% | Others (Cavia porcellus [15]): 121% | Others (Cavia porcellus [18]): 94%
